Assay results of several laboratories.
Protocols differ between the studies behind these lines.
PIK3CA: Phosphatidylinositol 4,5-bisphosphate 3-kinase catalytic subunit alpha isoform (PIK3CA, Homo sapiens, UniProt P42336)
T1R2/T1R3: T1R2/T1R3 (Homo sapiens, UniProt Q7RTX0+Q8TE23)
PIK3CB: Phosphatidylinositol 4,5-bisphosphate 3-kinase catalytic subunit beta isoform (PIK3CB, Homo sapiens, UniProt P42338)
FOLH1: Glutamate carboxypeptidase 2 (FOLH1, Homo sapiens, UniProt Q04609)

Compound | target | assay | measurement | result
CN(C)C(=O)c1cc2cnc(Nc3cccc(-c4cccc5c(=O)cc(N6CCOCC6)oc45)c3)nc2n1C1CCCC1 | PIK3CA | enzyme activity, inhibitor, radiometric | IC50 | 8170 nM
OC[C@H]1O[C@H](O[C@]2(CCl)O[C@H](CCl)[C@@H](O)[C@@H]2O)[C@H](O)[C@@H](O)[C@H]1Cl | T1R2/T1R3 | calcium signal, agonist | EC50 | 0.232 mM
O=C1C(=Nc2ccc(Cl)cc2)c2ccccc2N1Cc1ccc(Br)cc1 | PIK3CA | enzyme activity, inhibitor, ADP detection | IC50 | 29.8 nM
CN(C)C(=O)c1cc2cnc(Nc3ccc(-c4cccc5c(=O)cc(N6CCOCC6)oc45)cc3)nc2n1C1CCCC1 | PIK3CA | enzyme activity, inhibitor, radiometric | IC50 | 472 nM
CC(C)c1cccc(C(C)C)c1N=C1C(=O)N(Cc2ccc(Br)cc2)c2ccccc21 | PIK3CB | enzyme activity, inhibitor, ADP detection | IC50 | 86.2 nM
O=S(=O)(O)NC1CCCCC1 | T1R2/T1R3 | calcium signal, agonist | EC50 | 2.75 mM
CC1(C)CN(CCCCC(=O)N[C@@H](CCC(=O)O)C(=O)N[C@@H](CCC(=O)O)C(=O)N[C@H](CCCCNC(=O)CCCCCCC(=O)NCCCC[C@H](NC(=O)N[C@@H](CCC(=O)O)C(=O)O)C(=O)O)C(=O)O)CC[N]2CC(C)(C)[S][Tc]2(=[O])[S]1 (some centres unmarked) | FOLH1 | binding, radioligand | Kd | 6.1 nM
O=C1Nc2ccccc2/C1=N/c1ccccc1Br | PIK3CB | enzyme activity, inhibitor, ADP detection | IC50 | 524 nM
CN(C)C(=O)c1cc2cnc(Nc3cccc4c(=O)cc(N5CCOCC5)oc34)nc2n1C1CCCC1 | PIK3CA | enzyme activity, inhibitor, radiometric | IC50 | > 10000 nM
O=C(O)CC[C@H](NC(=O)N[C@@H](CCCCNC(=O)CCCCCCC(=O)NCCCC[C@@H](NC(=O)[C@H](CCC(=O)O)NC(=O)[C@H](CCC(=O)O)NC(=O)CCC(=O)NCCCN1CC[S][Tc]2(=[O])[S]CC[N]2CC1)C(=O)O)C(=O)O)C(=O)O (some centres unmarked) | FOLH1 | binding, radioligand | Kd | 6.8 nM
COc1nc(-c2cccc(-c3ccccc3)c2C)ccc1CNCCNC(=O)CCCCCCCCCCC(=O)N1CCN(CCNC(=O)c2cc3c(=O)n4cccc(C)c4nc3n(CCc3cccs3)c2=N)CC1 | Speckle-type POZ protein (SPOP, Homo sapiens, UniProt O43791) | binding, BLI | Kd | 2640 nM
CC1(C)CN(CCCCC(=O)N[C@H](Cc2ccccc2)C(=O)N[C@H](Cc2ccccc2)C(=O)N[C@@H](CCCCNC(=O)CCCCCCC(=O)NCCCC[C@H](NC(=O)N[C@@H](CCC(=O)O)C(=O)O)C(=O)O)C(=O)O)CC[N]2CC(C)(C)[S][Tc]2(=[O])[S]1 (some centres unmarked) | FOLH1 | binding, radioligand | Kd | 15.5 nM
CCC(C(=O)N1C(=O)C(=Nc2ccc(Cl)cc2Br)c2ccccc21)c1ccccc1 (centres unmarked) | PIK3CA | enzyme activity, inhibitor, ADP detection | IC50 | 409 nM
CC[C@H](C)[C@H](NC(=O)C[C@@H](NC(=O)CCC(=O)O)C(=O)O)C(=O)N[C@H]1CCc2cccc3c2N(C1=O)[C@H](C(=O)NCc1cn[nH]n1)C3 | Granzyme B (GZMB, Homo sapiens, UniProt P10144) | enzyme activity, inhibitor, fluorescence | Ki | 7.2 nM
